Experimental findings from ChEMBL document CHEMBL1687780, “Mutations in 23S rRNA at the peptidyl transferase center and their relationship to linezolid binding and cross-resistance” (2010) are described below.

Each structure is given as a SMILES string. Converted amounts (≈) assume the structure as drawn.

As usually defined, the MIC is the lowest concentration found to suppress growth. Read a low MIC as inhibition by little substance.

Common to all, as to format: functional
The subject of assay [1] is Mycolicibacterium smegmatis. In words: Antibacterial activity against Mycobacterium smegmatis SZ558 after 24 generation times. Summed up: (§1)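 M. smegmatis SMR5 strains with one rRNA operon on a plasmid integrated at attB, grown in LB + 0.05% Tween 80 at 37°C to visible growth, diluted to OD600 0.02, and mixed 1:1 with 2-fold antibiotic dilutions. Tested ranges were linezolid 0.125–64 μg/ml and chloramphenicol, clindamycin, valnemulin 1–512 μg/ml. Incubation ran 37°C for 24 generation times of each strain. MIC was the lowest concentration with complete visual inhibition. Parent/wild-type controls were on each plate.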

Assay [2] concerns Mycolicibacterium smegmatis. In words: Antibacterial activity against Mycobacterium smegmatis harboring 23S rRNA A2058G mutant after 24 generation times. The method, boiled down:
as §1

Assay [3] has as its system Mycolicibacterium smegmatis. In words: Antibacterial activity against Mycobacterium smegmatis harboring 23S rRNA G2032C mutant after 24 generation times. The method, boiled down: as §1
The test system of assay [4] is Mycolicibacterium smegmatis. In words: Antibacterial activity against Mycobacterium smegmatis harboring 23S rRNA C2499A2 mutant after 24 generation times. The method, boiled down:
as §1

In assay [5] the test system is Mycolicibacterium smegmatis. In words: Antibacterial activity against Mycobacterium smegmatis harboring 23S rRNA G2505A mutant after 24 generation times. Summed up: as §1
Assay [6] relates to Mycolicibacterium smegmatis. In words: Antibacterial activity against Mycobacterium smegmatis harboring 23S rRNA G2032A, C2499A mutant after 24 generation times. The method, boiled down:
as §1

Assay [7] deals with Mycolicibacterium smegmatis. In words: Antibacterial activity against Mycobacterium smegmatis harboring 23S rRNA A2503G mutant after 24 generation times. Summed up:
as §1

In assay [8] the test system is Mycolicibacterium smegmatis. In words: Antibacterial activity against Mycobacterium smegmatis harboring 23S rRNA G2576U mutant after 24 generation times. The method, boiled down:
as §1

In assay [9] the test system is Mycolicibacterium smegmatis. In words: Antibacterial activity against Mycobacterium smegmatis harboring 23S rRNA A2572U1 mutant after 24 generation times. The method, boiled down: as §1
In assay [10] the test system is Mycolicibacterium smegmatis. In words: Antibacterial activity against Mycobacterium smegmatis harboring 23S rRNA C2055A, A2572U mutant after 24 generation times. The method, boiled down:
as §1

For assay [11], the system named is Mycolicibacterium smegmatis. In words: Antibacterial activity against Mycobacterium smegmatis harboring 23S rRNA C2055A mutant after 24 generation times. Summed up: as §1
Assay [12] has as its system Mycolicibacterium smegmatis. In words: Antibacterial activity against Mycobacterium smegmatis harboring 23S rRNA A2453U mutant after 24 generation times. The method, boiled down:
as §1

For assay [13], the system named is Mycolicibacterium smegmatis. In words: Antibacterial activity against Mycobacterium smegmatis harboring 23S rRNA C2055A, U2504G mutant after 24 generation times. Summed up:
as §1

Assay [14] deals with Mycolicibacterium smegmatis. In words: Antibacterial activity against Mycobacterium smegmatis harboring 23S rRNA G2032A, U2504G mutant after 24 generation times. The method, boiled down: as §1
The test system of assay [15] is Mycolicibacterium smegmatis. In words: Antibacterial activity against wild type Mycobacterium smegmatis after 24 generation times. Summed up: as §1
Assay [16] has as its system Mycolicibacterium smegmatis. In words: Antibacterial activity against Mycobacterium smegmatis harboring 23S rRNA C2499U mutant after 24 generation times. The method, boiled down: as §1
Assay [17] has as its system Mycolicibacterium smegmatis. In words: Antibacterial activity against Mycobacterium smegmatis harboring 23S rRNA C2612A mutant after 24 generation times. Summed up:
as §1

Assay [18] deals with Mycolicibacterium smegmatis. In words: Antibacterial activity against Mycobacterium smegmatis harboring 23S rRNA U2504G mutant after 24 generation times. Summed up: as §1
In assay [19] the test system is Mycolicibacterium smegmatis. In words: Antibacterial activity against Mycobacterium smegmatis harboring 23S rRNA G2032A mutant after 24 generation times. The method, boiled down: as §1
The test system of assay [20] is Mycolicibacterium smegmatis. In words: Antibacterial activity against Mycobacterium smegmatis harboring 23S rRNA C2571G mutant after 24 generation times. Summed up: as §1

Turning to `C=C[C@]1(C)C[C@@H](OC(=O)CSC(C)(C)CNC(=O)[C@H](N)C(C)C)[C@]2(C)[C@H](C)CC[C@]3(CCC(=O)[C@H]32)[C@@H](C)[C@@H]1O` [VALNEMULIN], the MIC was determined as 32 µg/mL (≈ 56.7 µM) in assay [1]; 64 µg/mL (≈ 113 µM) in assay [2]; 128 µg/mL (≈ 227 µM) in [3]; 64 µg/mL (≈ 113 µM) in assay [4]; 32 µg/mL (≈ 56.7 µM) in assay [5]; 128 µg/mL (≈ 227 µM) in [6]. Also, the minimum inhibitory concentration (MIC) stood at 32 µg/mL (≈ 56.7 µM) in assay [7]; 32 µg/mL (≈ 56.7 µM) in assay [8]; 128 µg/mL (≈ 227 µM) in [9]; 128 µg/mL (≈ 227 µM) in [10]; 64 µg/mL (≈ 113 µM) in assay [11]; 64 µg/mL (≈ 113 µM) in [12]. Further, the MIC in assay [13] is 64 µg/mL (≈ 113 µM); in assay [14], 128 µg/mL (≈ 227 µM); in assay [15] it was 32 µg/mL (≈ 56.7 µM); in assay [16] it was 32 µg/mL (≈ 56.7 µM); in assay [17], 32 µg/mL (≈ 56.7 µM); in [18] it was 64 µg/mL (≈ 113 µM). Further, the results for the MIC in assay [19] and in [20] were 128 µg/mL (≈ 227 µM) and 32 µg/mL (≈ 56.7 µM), respectively.
As for `O=C(N[C@H](CO)[C@H](O)c1ccc([N+](=O)[O-])cc1)C(Cl)Cl` [CHLORAMPHENICOL], the MIC turned out to be 32 µg/mL (≈ 99 µM) in assay [1]; 32 µg/mL (≈ 99 µM) in [2]; 32 µg/mL (≈ 99 µM) in [3]; 32 µg/mL (≈ 99 µM) in [4]; 128 µg/mL (≈ 396 µM) in assay [5]; 64 µg/mL (≈ 198 µM) in [6]. Further, the MIC in [7] amounted to 128 µg/mL (≈ 396 µM); in assay [8], 256 µg/mL (≈ 792 µM); in [9], 8 µg/mL (≈ 24.8 µM); in assay [10], 64 µg/mL (≈ 198 µM); in assay [11], 32 µg/mL (≈ 99 µM); in [12] it was 32 µg/mL (≈ 99 µM). Also, the MIC in assay [13] was 128 µg/mL (≈ 396 µM); in [14], 256 µg/mL (≈ 792 µM); in [15], 32 µg/mL (≈ 99 µM); in assay [16] it was 32 µg/mL (≈ 99 µM); in assay [17], 64 µg/mL (≈ 198 µM); in assay [18] it was 512 µg/mL (≈ 1580 µM). The MIC in [19] and in assay [20] was 32 µg/mL (≈ 99 µM) in each case.
`CC(=O)NC[C@H]1CN(c2ccc(N3CCOCC3)c(F)c2)C(=O)O1` [LINEZOLID]: the MIC was determined as 2 µg/mL (≈ 5.93 µM) in assay [1]; 2 µg/mL (≈ 5.93 µM) in [2]; 4 µg/mL (≈ 11.9 µM) in assay [3]; 2 µg/mL (≈ 5.93 µM) in assay [4]; 16 µg/mL (≈ 47.4 µM) in assay [5]; 8 µg/mL (≈ 23.7 µM) in assay [6]. The MIC in assay [7] was determined as 8 µg/mL (≈ 23.7 µM); in [8] it was 64 µg/mL (≈ 190 µM); in [9], 4 µg/mL (≈ 11.9 µM); in assay [10], 64 µg/mL (≈ 190 µM); in assay [11], 0.5 µg/mL (≈ 1.48 µM); in assay [12], 4 µg/mL (≈ 11.9 µM). For the same molecule, the MIC in assay [13] came to 32 µg/mL (≈ 94.9 µM); in assay [14] it was 64 µg/mL (≈ 190 µM); in assay [15], 2 µg/mL (≈ 5.93 µM); in assay [16], 2 µg/mL (≈ 5.93 µM); in assay [17], 4 µg/mL (≈ 11.9 µM); in assay [18] it was 8 µg/mL (≈ 23.7 µM). Moreover, the MIC was found to be 2 µg/mL (≈ 5.93 µM) in assay [19] and 4 µg/mL (≈ 11.9 µM) in assay [20].
As to `CCC[C@@H]1C[C@@H](C(=O)N[C@@H]([C@H]2O[C@H](SC)[C@H](O)[C@@H](O)[C@H]2O)[C@H](C)Cl)N(C)C1` [CLINDAMYCIN], the minimum inhibitory concentration (MIC) in assay [1] is 16 µg/mL (≈ 37.6 µM); in assay [2], more than 1030 µg/mL; in [3], 128 µg/mL (≈ 301 µM); in assay [4], 16 µg/mL (≈ 37.6 µM); in assay [5] it was 16 µg/mL (≈ 37.6 µM); in assay [6], 16 µg/mL (≈ 37.6 µM). Moreover, the MIC in [7] was 8 µg/mL (≈ 18.8 µM); in [8], 64 µg/mL (≈ 151 µM); in assay [9], 16 µg/mL (≈ 37.6 µM); in assay [10] it was 512 µg/mL (≈ 1200 µM); in [11], 32 µg/mL (≈ 75.3 µM); in assay [12], 32 µg/mL (≈ 75.3 µM). Further, the MIC in [13], in assay [14], in assay [15], in assay [16], in assay [17] and in assay [18] was 16 µg/mL (≈ 37.6 µM) each time. The figures for the MIC in [19] and in [20] were 32 µg/mL (≈ 75.3 µM) and 16 µg/mL (≈ 37.6 µM), respectively.
